Experimental data reported in ChEMBL document CHEMBL2434904, “Novel N-methylsulfonamide and retro-N-methylsulfonamide derivatives as 17β-hydroxysteroid dehydrogenase type 2 (17β-HSD2) inhibitors with good ADME-related physicochemical parameters” (Eur J Med Chem, 2013).

How the values were obtained:
[1] = biological target: T1, 17-beta-hydroxysteroid dehydrogenase type 2 (Homo sapiens, UniProt P37059); assay: Inhibition of 17beta-HSD2 (unknown origin)
T1 sequence (P37059 whole entry): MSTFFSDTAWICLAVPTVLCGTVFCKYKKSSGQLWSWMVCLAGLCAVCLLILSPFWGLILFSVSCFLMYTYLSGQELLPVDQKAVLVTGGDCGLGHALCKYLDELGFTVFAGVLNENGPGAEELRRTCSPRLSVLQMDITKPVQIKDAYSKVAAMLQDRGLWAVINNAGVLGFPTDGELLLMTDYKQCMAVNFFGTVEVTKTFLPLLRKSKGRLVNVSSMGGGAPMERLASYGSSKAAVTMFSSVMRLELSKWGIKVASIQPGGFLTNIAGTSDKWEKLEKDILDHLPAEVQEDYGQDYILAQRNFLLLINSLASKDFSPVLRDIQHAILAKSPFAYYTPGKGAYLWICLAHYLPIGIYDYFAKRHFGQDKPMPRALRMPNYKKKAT

[2] = biological target: T2, 17-beta-hydroxysteroid dehydrogenase type 1 (Homo sapiens, UniProt P14061); assay: Inhibition of human placenta 17beta-HSD1 cytosolic fraction using unlabeled, [2,4,6,7-3H]-estrone as substrate after 10 mins by HPLC analysis in presence of NADH
T2 sequence (P14061 whole entry): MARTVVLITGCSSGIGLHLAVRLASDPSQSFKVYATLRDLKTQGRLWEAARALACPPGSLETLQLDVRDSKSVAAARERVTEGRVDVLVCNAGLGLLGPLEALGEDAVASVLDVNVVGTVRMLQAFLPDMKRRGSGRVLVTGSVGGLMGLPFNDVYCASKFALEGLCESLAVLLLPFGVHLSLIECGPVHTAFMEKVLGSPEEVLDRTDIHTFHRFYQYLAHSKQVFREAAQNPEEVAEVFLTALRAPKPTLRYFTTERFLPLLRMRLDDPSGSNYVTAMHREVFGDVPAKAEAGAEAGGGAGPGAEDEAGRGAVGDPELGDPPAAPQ

[3] = biological target: T3, 17-beta-hydroxysteroid dehydrogenase type 1 (Homo sapiens) (UniProt P14061); assay: Inhibition of human placenta 17beta-HSD1 cytosolic fraction using unlabeled, [2,4,6,7-3H]-estrone as substrate at 1 uM after 10 mins by HPLC analysis in presence of NADH relative to control
T3 sequence (whole entry): T2 sequence (P14061 whole entry)

[4] = biological target: T4, 17-beta-hydroxysteroid dehydrogenase type 2 (Homo sapiens) (UniProt P37059); assay: Inhibition of human placenta 17beta-HSD2 microsomal fraction using unlabeled, [2,4,6,7-3H]-estradiol as substrate at 1 uM after 20 mins by HPLC analysis in presence of NAD+ relative to control
T4 sequence (whole entry): T1 sequence (P37059 whole entry)
Outline: (§1)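 17β-HSD2 came from the human placental microsomal pellet after fractional centrifugation at 1000, 10,000 and 150,000 g. It was incubated at 37 °C with NAD⁺ and inhibitor in 50 mM phosphate buffer with 20% glycerol, 1 mM EDTA and 1% DMSO final. Unlabeled plus [³H]-E2 (500 nM final) was added, and the reaction was stopped with HgCl₂ after 20 min. After ether extraction, radio-flow detection gave % conversion = E1/(E1+E2). At least three independent experiments were run.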

[5] = biological target: T1, 17-beta-hydroxysteroid dehydrogenase type 2; assay: Inhibition of human placenta 17beta-HSD2 microsomal fraction using unlabeled, [2,4,6,7-3H]-estradiol as substrate after 20 mins by HPLC analysis in presence of NAD+; outline: as §1
[6] = Partition coefficient, log P of the compound; assay type: physicochemical; conditions: octanol/water
Outline: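 Experimental log P was measured on a SiriusT3 instrument. Calculated log P came from the GALAS method, which predicts from structurally similar molecules with known experimental data.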

Homo sapiens = organism: Homo sapiens; assay: Selectivity factor, ratio of IC50 for human placenta 17beta-HSD1 cytosolic fraction to IC50 for human placenta 17beta-HSD2 microsomal fraction
Outline: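 Selectivity factor is IC50(17β-HSD1, placental cytosolic, E1/NADH assay) divided by IC50(17β-HSD2, placental microsomal, E2/NAD⁺ assay). Both come from radiolabeled-substrate conversion assays at 37 °C with 500 nM substrate.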

| SMILES | IC50 [1] [nM] | IC50 [2] [nM] | inhibition [3] [%] | inhibition [4] [%] | IC50 [5] [nM] | logP [6] | Ratio IC50 (Homo sapiens) |
| --- | --- | --- | --- | --- | --- | --- | --- |
| CN1C(=O)C[C@@H](c2ccccc2F)[C@@H]1[C@@H](O)c1ccc(-c2ccccc2)cc1 | 1020 | – | – | – | – | – | – |
| CN(c1cccc(-c2cccc(O)c2)c1)S(=O)(=O)c1cccc(O)c1 | – | 427 | 68 | 88 | 159 | 4.08 | 3 |
| COc1cccc(-c2cccc(C(=O)N(C)c3cccc(OC)c3)c2)c1 | – | > 60000 | – | – | – | – | > 115 |
| CN1C(=O)C[C@@H](c2ccccc2F)[C@@H]1[C@@H](O)c1cccc(-c2ccccc2)c1 | 420 | – | – | – | – | – | – |
| CN(c1cccc(O)c1)S(=O)(=O)c1cccc(-c2cccc(O)c2)c1 | – | 1310 | 42 | 68 | 540 | 4.34 | 2 |
| CN(c1ccc(-c2cccc(O)c2)cc1)S(=O)(=O)c1cccc(O)c1 | – | 3280 | 22 | 66 | 511 | 3.72 | 6 |
| COc1ccc(-c2cccc(C(=O)N(C)Cc3cccc(OC)c3)c2)cc1 | – | – | 3 | – | – | – | – |
